High-throughput results from PubChem BioAssay.
NOD2-RIPK2 inh – NOD2-RIPK2 binding disruptors in cells, primary screen, fluorescence, CHO cells, BLA complementation; Receptor-interacting serine/threonine-protein kinase 2 (Homo sapiens), O43353; CCF4 ratio; inhibition, % at 4.98 µM; 360,000 compounds, 0.38% hits; in the data active = inhibition above about 21%;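 also: 0% = vehicle only and 100% = reference blocker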
TLR9-MyD88 inh – inhibitors of TLR9-MyD88 association in cells, primary screen, cell-based, CHO, BLA complementation, fluorescence. Toll-like receptor 9 (Homo sapiens) + Myeloid differentiation primary response protein …. CCF4 FRET ratio. inhibition, % at 4.98 µM. 340,000 compounds, 0.21% hits. AID 504734, 2011;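 active = inhibition above the mean over all tested compounds plus 3 SD, cut at about 21% in these data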;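 also: 0% = DMSO only wells and 100% = clavulanate BLA inhibitor control wells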
TLR4-MyD88 BLA – inhibitors of TLR4-MyD88 association in cells, primary screen, cell-based, HeLa CL3-4, BLA complementation, FRET ratio; HeLa CL3-4 TLR4/MyD88 BLA complementation; inhibition, % at 8.4 µM; 200,000 compounds, 0.18% hits; AID 861, 2007; in the data active = inhibition above about 25%;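 also: 0% = vehicle and 100% = reference inhibitor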
Beta2AR agonist – beta2AR agonists driving receptor internalization, primary screen, cell-based, FAP fluorogen, flow cytometry; Am2.2-beta2AR cells; Beta-2 adrenergic receptor (Homo sapiens), P07550; response, % (test concentration not listed); 340,000 compounds, 0.43% hits;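 active = response above a set limit, near 3 SD of response in nonfluorescent compounds, cut at about 42% in these data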
Dynein transport – inhibitors of GR-EGFP nuclear translocation, primary screen, dynein cargo transport inhibitor project, imaging, high-content, 3617.4 mouse cells. AID 1381, 2008. z-score, hits read low. 220,000 compounds, 0.47% hits. test concentration mostly 20 µM; stimulated with dexamethasone, 1 µM; hits give low values;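 active = plate z-score of nuclear minus cytoplasmic receptor signal below a set negative limit, without overly bright fluorescence or cell loss, cut at about -3.5 in these data, passing the limit was not always enough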;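 also: z-score of nuclear minus cytoplasmic ring GR-EGFP intensity difference per well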
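Schedule: 48 h induction, then 1 h compound, then 30 min agonist, 37 °C. Buffer or medium: tetracycline-free induction medium containing charcoal-stripped FBS. Reagent: 1.0 µM final dexamethasone stimulus. Evaluation: nuclear versus cytoplasmic GR-EGFP signal, averaged per well. Signal: high-content fluorescence imaging after fixation.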
ABHD5-PLIN5 inh – ABHD5-PLIN5 interaction inhibitors, primary screen, cell lysate, split luciferase complementation, luminescence; inhibition, % at 4 µM; 360,000 compounds, 0.78% hits; AID 602281, 2012; Perilipin-5 (Homo sapiens) + 1-acylglycerol-3-phosphate O-acyltransferase ABHD5 (Homo …; Split G. princeps luciferase complementation, 4 h;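 active = inhibition above the mean inhibition across every tested compound plus 3 SD, cut at about 22% in these data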;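 also: 0% = DMSO only wells and the 100% control is not disclosed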
Target sequence (Q00G26 whole entry, looked up): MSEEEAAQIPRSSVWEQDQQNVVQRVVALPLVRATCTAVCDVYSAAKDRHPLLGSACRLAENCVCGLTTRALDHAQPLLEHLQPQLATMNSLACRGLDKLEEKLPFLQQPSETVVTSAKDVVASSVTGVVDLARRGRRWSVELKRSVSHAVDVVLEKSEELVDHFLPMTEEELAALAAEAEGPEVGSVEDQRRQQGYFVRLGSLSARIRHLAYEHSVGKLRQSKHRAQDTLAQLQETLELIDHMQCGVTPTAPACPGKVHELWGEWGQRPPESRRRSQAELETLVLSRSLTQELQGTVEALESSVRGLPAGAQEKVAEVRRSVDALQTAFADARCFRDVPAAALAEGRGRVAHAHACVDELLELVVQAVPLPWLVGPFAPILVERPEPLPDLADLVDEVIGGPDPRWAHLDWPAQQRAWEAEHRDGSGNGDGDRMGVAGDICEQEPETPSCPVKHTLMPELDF
Target sequence (Q8WTS1 whole entry, looked up): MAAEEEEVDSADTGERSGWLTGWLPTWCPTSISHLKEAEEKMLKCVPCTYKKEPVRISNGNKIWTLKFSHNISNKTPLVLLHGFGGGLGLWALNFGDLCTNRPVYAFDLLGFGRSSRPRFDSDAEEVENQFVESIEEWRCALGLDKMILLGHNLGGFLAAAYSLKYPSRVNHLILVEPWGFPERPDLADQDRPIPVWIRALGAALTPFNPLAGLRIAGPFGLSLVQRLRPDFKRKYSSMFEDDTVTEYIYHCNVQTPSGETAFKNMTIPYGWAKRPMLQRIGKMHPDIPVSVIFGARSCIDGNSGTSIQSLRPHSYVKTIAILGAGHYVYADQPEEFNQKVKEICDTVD
Dynein inh conf – dynein cargo transport inhibitors, GR-EGFP translocation, confirmation, imaging, high-content imaging, GR-EGFP cells; shares compounds with Dynein transport; 3617.4 GR-EGFP nuclear translocation imaging, dexamethasone-induced; calls only at 20 µM; 1,000 compounds, 69% hits; AID 463116, 2010;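 active = inhibition of receptor movement into the nucleus at or above a set limit in both runs, with normal cell brightness and cell count; inconclusive = limit reached in only one run, brightness and count normal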;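 also: dexamethasone at 1 µM final in well for 30 min; nuclear minus cytoplasmic GR-EGFP mean intensity difference in channel 2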
* = called active by the depositor; i = inactive; ? = inconclusive; . = no result shown; + = active, no number. A selection: hits, their analogues and other compounds. The true share with any hit is near 1.6%.

SMILES	NOD2-RIPK2 inh	TLR9-MyD88 inh	TLR4-MyD88 BLA	Beta2AR agonist	Dynein transport	ABHD5-PLIN5 inh	Dynein inh conf
N#CC1(C#N)C(c2ccccc2)OC23CCCCC2C1(C#N)C(=N)O3 (configuration not stated)	4	9	-4	-2	-4.2*	-1	+
FC(F)C(F)(F)Oc1cccc(Nc2nccn3c(-c4cccc5cccnc45)cnc23)c1	-4	.	.	.	.	0	.
CCOc1ccc(S(=O)(=O)N2CCC(C(=O)NCCc3ccc(S(N)(=O)=O)cc3)CC2)cc1	-2	5	.	-11	.	3	.
COc1ccc(NC(=O)C2Cc3c(-c4ccco4)ccnc3O2)cc1OC (configuration not stated)	2	.	.	.	.	9	.
O=C(/C=C/NNC(=O)c1ccc(Cl)cc1)c1ccccc1	-1	5	15	2	-6.2*	2	+
O=c1oc(-c2ccco2)nc2ccccc12	-9	0	10	-2	-3.6*	0	i
CCC(C)(C)c1ccc(OCCCC[n+]2cccc(C)c2)c(C(C)(C)CC)c1	1	-10	11	13	-4.8*	23*	i
COC(=O)CSc1ncnc2c1sc1nc(-c3ccco3)c3c(c12)CC(C)(C)OC3	.	.	-3	.	-2.7	.	.
CC(=O)Nc1ccc(SC[C@H](c2ccccc2)N2CCN(CCc3ccccc3)CCC2=O)cc1	.	.	.	.	-4.7*	.	i
CN1CCN(C2=C(Cl)C(=O)c3ccccc3C2=O)CC1	-1	0	.	28	.	-40	.
Cc1ccc(S(=O)(=O)Nc2ccc3c(c2)nc2n3CCN(Cc3ccccc3)C2)cc1	4	6	1	1	-3.5*	6	i
CCOc1ccccc1C(=O)N(Cc1sccc1C)C1CCS(=O)(=O)C1 (configuration not stated)	6	-5	.	2	.	9	.
CC(C)(C)NC(=O)C(c1ccc(-c2ccccc2)cc1)n1c(=O)c(-c2ccccc2)nc2ccccc21 (configuration not stated)	-21	.	.	.	.	-1	.
CC(CNC(=O)CCCn1c(=O)c2cccn2c2cccnc21)c1ccccc1 (configuration not stated)	3	6	.	.	.	-3	.
COc1ccc(-c2nnc3n2N=C(C)CS3)cc1	-4	2	-3	4	0.29	-1	.
CC1=NN(c2ccccc2)C(=O)/C1=C\C=C\c1ccccc1	-15	.	.	35	-5.3*	22*	+
COc1ccc(C2NC(=O)c3ccccc3N2)cc1OC (configuration not stated)	1	0	9	6	-0.33	-2	.
COc1ccc(/C=C/C(=O)c2cc(Br)ccc2OC(=O)c2ccco2)cc1OC	-1	-6	-2	3	-3.7*	1	+
COC(=O)C[C@H]1c2ccccc2S(=O)(=O)N1c1cccc(OC)c1	-8	3	.	9	.	9	.
O=[N+]([O-])c1ccc(/C=C/C2=NN(c3ccccc3)C(c3ccco3)C2)o1 (configuration not stated)	1	0	4	-371	-6.8	2	+
O=C(Cc1ccccn1)c1ccncc1	1	12	.	8	.	11	.
CCCCn1nc(C(=O)Nc2ccccc2N2CCCC2)c2ccccc2c1=O	-9	-3	.	13	.	2	.
Cc1ccc([C@H]2C[C@@H](O)[C@H](n3cc(-c4ccc(F)cc4)nn3)CN2C(=O)c2cccs2)cc1	-1	-10	.	.	.	6	.
C[C@@H]1CCCCO[C@@H](CN(C)S(=O)(=O)c2ccccc2)[C@@H](C)CN([C@H](C)CO)C(=O)c2cc(N(C)C)ccc2O1	-13	-19	.	.	.	-1	.
Cc1cc(S(=O)(=O)Nc2ccc3ccccc3c2)c(C)s1	6	1	-4	8	0.31	-6	.
SMILES	NOD2-RIPK2 inh	TLR9-MyD88 inh	TLR4-MyD88 BLA	Beta2AR agonist	Dynein transport	ABHD5-PLIN5 inh	Dynein inh conf
O=C(NC1CCCC1)C(c1ccc(Cl)cc1)N(Cc1ccc(F)cc1)C(=O)CCl (configuration not stated)	-10	-3	9	8	-5.3*	1	+
COc1cccc(C(NC(C)=O)c2nc(-c3cccc(C(=O)O)c3)cs2)c1 (configuration not stated)	-12	.	.	.	.	-7	.
CN(C)CCCNC(=O)/C(=C/c1ccc(-c2ccc([N+](=O)[O-])cc2)o1)NC(=O)c1ccccc1	12	6	.	-47	.	4	.
Cc1ccc(C(=O)N/C(=C\c2ccc(-c3ccc(Cl)cc3)o2)C(=O)NCCCN(C)C)cc1	3	.	6	28	-4.3*	21	i
COc1cc(/C=C2\SC(=O)NC2=O)ccc1Oc1ccc([N+](=O)[O-])cc1[N+](=O)[O-]	-4	-5	2	5	-3.8*	3	?
COC/C=C/C1=CC2=CC(=O)C(C)(OC(=O)c3cnc4ccccc4n3)C(=O)C2=CN1Cc1ccc(OC)cc1 (configuration not stated)	5	-2	.	-7	-5.2*	8	+
COc1ccc(NC(=O)C(Cl)=C(Cl)Cl)cn1	-3	6	2	0	-4.5*	5	+
CC(=O)N(CCC(c1ccco1)C(C)C)Cc1ccc(Cl)cc1 (configuration not stated)	-5	.	.	-7	-4.7*	10	i
CCCC[C@@H]1CNC(=O)C(=O)N1CCCC	-1	.	.	.	.	7	.
CC1(C(=O)NCc2ccccc2)CN(S(C)(=O)=O)CC(=O)N1CCc1ccccc1F (configuration not stated)	-4	.	.	.	.	11	.
O=C1NC(Cc2ccc(O)cc2)c2nc3cc(Cl)ccc3c(=O)n2-c2cc(Cl)ccc21 (configuration not stated)	0	0	.	13	.	2	.
N#Cc1cccc(N=c2ssnc2Cl)c1	.	.	-1	8	-4.4	.	+
O=C(Nc1ccccc1)c1cc(C2CCCCN2C(=O)c2ccccc2)on1 (configuration not stated)	-9	.	.	.	.	0	.
O=C(Cc1cccs1)Nc1nc(-c2ccc(F)cc2F)cs1	7	-6	3	-2	-3.5*	-11	i
